Measurements collected from several papers.
Each line is one published result; the experiments were not run side by side.
Sample: plasma

| SMILES | system | conditions | measurement | result |
| --- | --- | --- | --- | --- |
| CC[C@@H]([C@H](C)O)n1ncn(-c2ccc(N3CCN(c4ccc(OC[C@@H]5CO[C@@](Cn6cncn6)(c6ccc(F)cc6F)C5)cc4)CC3)cc2)c1=O | Sprague-Dawley rat | oral, 40 mg/kg | MRT(0-inf) | 22.1 h |
| Nc1ccn([C@@H]2O[C@H](CO)[C@@H](O)C2(F)F)c(=O)n1 | male Sprague-Dawley rat | intraperitoneal, 5 mg/kg | MRT(0-inf) | 0.88 h |
| Cn1c(=O)c2[nH]cnc2n(C)c1=O | male Sprague-Dawley rat | intravenous, 11.25 mg/kg | MRT(0-t) | 3.3 h |
| C[C@H]1Oc2cc(cnc2N)-c2c(nn(C)c2C#N)CN(C)C(=O)c2ccc(F)cc21 | male Sprague-Dawley rat | oral, 50 mg/kg, single dose | MRT(0-inf) | 25 h |
| CCOc1c([C@H](C)n2nc(C)c3c(N)ncnc32)cc(Cl)c(F)c1[C@@H]1CNC(=O)C1 | male Sprague-Dawley rat | oral, 2 mg/kg, single dose | MRT(0-t) | 7.67 h |
| COc1ccc(N(Cc2csc(-c3ccccc3)n2)C(=O)CCCCCC(=O)NO)cc1 | female Sprague-Dawley rat | oral, 30 mg/kg | MRT | 3.18 h |
| COc1cc(-c2cc(C(C)=O)n3ccccc23)c(OC)cc1Cn1ccnc1 | male Sprague-Dawley rat | intravenous, 5 mg/kg | MRT(0-t) | 1.14 h |
| C=CC(=O)N1CCC[C@@H](n2nc(-c3ccc(Oc4ccccc4)cc3)c3c(N)ncnc32)C1 | male Wistar rat | oral, 40 mg/kg | MRT | 4.55 h |
| COc1nc(-c2cccc(-c3ccccc3)c2C)ccc1CNCCNC(=O)CCCCCCCCCCC(=O)N1CCN(CCNC(=O)c2cc3c(=O)n4cccc(C)c4nc3n(CCc3cccs3)c2=N)CC1 | male Sprague-Dawley rat | intravenous, 2 mg/kg | MRT(0-t) | 4.8 h |
| CONC(=O)c1cccc2c1cc(C)n2-c1nc2c(c(NCc3ccccc3)n1)CCCN2 | male Sprague-Dawley rat | oral, 10 mg/kg, single dose | MRT | 1.55 h |
| C=CC(=O)N1CCC([C@@H]2CCNc3c(C(N)=O)c(-c4ccc(Oc5ccccc5)cc4)nn32)CC1 | Sprague-Dawley rat | oral, 16 mg/kg | MRT(0-inf) | 3.93 h |
| C[C@H]1[C@@H](O)O[C@@H]2O[C@@]3(C)CC[C@H]4[C@H](C)CC[C@@H]1[C@@]24OO3 | male Sprague-Dawley rat | oral, 10 mg/kg | MRT(0-inf) | 2.97 h |
| C[C@@]12C[C@@]3(O)O[C@@H](O1)[C@]1(COC(=O)c4ccccc4)[C@H]3C[C@@]12O[C@@H]1O[C@H](CO)[C@@H](O)[C@H](O)[C@H]1O | male Sprague-Dawley rat | oral, 80 mg/kg | MRT(0-inf) | 10.9 h |
| O=C1CCC(N2Cc3cc(C4CCN(Cc5ccccc5)CC4)ccc3C2=O)C(=O)N1 (centres unmarked) | male Sprague-Dawley rat | oral, 3 mg/kg | MRT(0-t) | 3 h |
